Data published in ChEMBL document CHEMBL4130441, “Mortiamides A-D, Cyclic Heptapeptides from a Novel Mortierella sp. Obtained from Frobisher Bay” (J Nat Prod, 2017).
The source made the active and inactive calls. The calls are words filed in the database; no cut-off is given here. Where a SMILES comes first, the peptide text is derived from it.

Key:
[1] = test system: BJ; assay: Cytotoxicity against human BJ cells assessed as decrease in cell viability at 128 ug/ml after 24 hrs by Alamar blue assay; format: cell-based
Outline: (§1)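 Cells treated in 96-well culture plates in triplicate at 128 μg/mL. Viability measured 24 h after treatment with the redox dye Alamar Blue. Fluorescence read at 560/12 nm excitation and 590 nm emission, at time zero and 4 h after dye addition.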

[2] = test system: Keratinocyte; assay: Cytotoxicity against human epidermal keratinocytes assessed as decrease in cell viability at 128 ug/ml after 24 hrs by Alamar blue assay; outline: as §1
[3] = species on record: Homo sapiens; assay: Cytotoxicity against human HTB-26 cells assessed as decrease in cell viability at 128 ug/ml after 24 hrs by Alamar blue assay; format: functional, cell-based; outline: as §1
[4] = test system: MCF7; assay: Cytotoxicity against human MCF7 cells assessed as decrease in cell viability at 128 ug/ml after 24 hrs by Alamar blue assay; format: functional, cell-based; outline: as §1
[5] = test system: Staphylococcus aureus; assay: Antimicrobial activity against methicillin-resistant Staphylococcus aureus ATCC 33591 at 128 ug/ml after 22 hrs by micro broth dilution assay; format: functional, organism-based
Outline: (§2)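 CLSI 96-well microbroth dilution, triplicate; tested at 128 μg/mL; strains MRSA ATCC 33591 and VRE E. faecium EF379; optical density read at time zero and after 22 h incubation to give growth inhibition.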

[6] = test system: Enterococcus faecium; assay: Antimicrobial activity against vancomycin-resistant Enterococcus faecium EF379 at 128 ug/ml after 22 hrs by micro broth dilution assay; format: functional, organism-based; outline: as §2
[7] = test system: Staphylococcus warneri; assay: Antimicrobial activity against Staphylococcus warneri ATCC 17917 at 128 ug/ml after 22 hrs by micro broth dilution assay; format: functional, organism-based
Outline: (§3)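 CLSI-standard 96-well broth microdilution, run in triplicate. Test concentration 128 μg/mL. Optical density read at time zero and at the final time point; growth inhibition calculated from the change after 22 h incubation.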

[8] = test system: Pseudomonas aeruginosa; assay: Antimicrobial activity against Pseudomonas aeruginosa ATCC 14210 at 128 ug/ml after 22 hrs by micro broth dilution assay; format: functional, organism-based; outline: as §3
[9] = test system: Candida albicans; assay: Antimicrobial activity against Candida albicans ATCC 14035 at 128 ug/ml after 22 hrs by micro broth dilution assay; format: functional, organism-based; outline: as §3

SMILES | Activity [1] | Activity [2] | Activity [3] | Activity [4] | Activity [5] | Activity [6] | Activity [7] | Activity [8] | Activity [9]
CC(C)C[C@@H]1NC(=O)[C@@H](C(C)C)NC(=O)[C@@H](C(C)C)NC(=O)[C@@H](C(C)C)NC(=O)[C@H](Cc2ccccc2)NC(=O)[C@@H](Cc2ccccc2)NC(=O)[C@@H](C(C)C)NC1=O (HELM PEPTIDE1{F.[dV].[dV].[dV].L.[dV].[dF]}$PEPTIDE1,PEPTIDE1,1:R1-7:R2$$$V2.0) | Non-Toxic | Non-Toxic | inactive | inactive | inactive | inactive | inactive | inactive | inactive
CC[C@@H](C)[C@H]1NC(=O)[C@@H](C)NC(=O)[C@H](Cc2ccccc2)NC(=O)[C@@H](CC(C)C)NC(=O)[C@@H](C(C)C)NC(=O)[C@H](Cc2ccccc2)NC(=O)[C@@H]([C@H](C)CC)NC1=O (HELM PEPTIDE1{F.[dA].[dI].[dI].F.[dV].[dL]}$PEPTIDE1,PEPTIDE1,1:R1-7:R2$$$V2.0) | Non-Toxic | Non-Toxic | inactive | inactive | inactive | inactive | inactive | inactive | inactive
CC[C@@H](C)[C@H]1NC(=O)[C@H](Cc2ccccc2)NC(=O)[C@@H]([C@H](C)CC)NC(=O)[C@@H](C(C)C)NC(=O)[C@@H]([C@H](C)CC)NC(=O)[C@H]([C@@H](C)CC)NC(=O)[C@@H](C)NC1=O | Non-Toxic | Non-Toxic | inactive | inactive | inactive | inactive | inactive | inactive | inactive
CC(C)[C@H]1NC(=O)[C@H](Cc2ccccc2)NC(=O)[C@@H](C(C)C)NC(=O)[C@@H](C(C)C)NC(=O)[C@@H](C(C)C)NC(=O)[C@H](Cc2ccccc2)NC(=O)[C@@H](Cc2ccccc2)NC1=O (HELM PEPTIDE1{F.[dV].[dF].F.[dV].[dV].[dV]}$PEPTIDE1,PEPTIDE1,1:R1-7:R2$$$V2.0) | Non-Toxic | Non-Toxic | inactive | inactive | inactive | inactive | inactive | inactive | inactive
